Laboratory results taken from ChEMBL document CHEMBL3868617, “Synthesis, COX-1/2 inhibition activities and molecular docking study of isothiazolopyridine derivatives” (Bioorg Med Chem, 2017).

What was measured:
[1] = molecular target: T1, Prostaglandin G/H synthase 2 (Homo sapiens, UniProt P35354); experiment: Inhibition of COX-2 (unknown origin) using arachidonic acid as substrate preincubated for 2 mins followed by substrate addition in presence of TMPD by spectrophotometric analysis relative to control
T1 sequence (P35354 whole entry): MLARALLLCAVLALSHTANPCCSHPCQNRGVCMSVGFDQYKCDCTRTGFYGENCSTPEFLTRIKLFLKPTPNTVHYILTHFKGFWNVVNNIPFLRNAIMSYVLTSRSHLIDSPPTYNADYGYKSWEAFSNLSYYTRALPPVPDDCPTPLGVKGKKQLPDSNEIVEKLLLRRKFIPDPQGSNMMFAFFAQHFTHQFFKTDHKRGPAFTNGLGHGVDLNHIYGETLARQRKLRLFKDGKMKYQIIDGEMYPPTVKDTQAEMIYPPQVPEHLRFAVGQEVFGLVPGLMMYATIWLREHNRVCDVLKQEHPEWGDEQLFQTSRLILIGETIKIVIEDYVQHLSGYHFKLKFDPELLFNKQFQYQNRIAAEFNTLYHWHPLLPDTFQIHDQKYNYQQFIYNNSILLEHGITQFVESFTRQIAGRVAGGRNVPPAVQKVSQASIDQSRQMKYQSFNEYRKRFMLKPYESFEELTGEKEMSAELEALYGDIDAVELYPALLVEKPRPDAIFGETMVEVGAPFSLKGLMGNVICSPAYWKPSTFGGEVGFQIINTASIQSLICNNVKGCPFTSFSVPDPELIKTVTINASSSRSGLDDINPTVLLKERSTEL

[2] = molecular target: T2, Prostaglandin G/H synthase 1 (Homo sapiens, UniProt P23219); experiment: Inhibition of COX-1 (unknown origin) using arachidonic acid as substrate preincubated for 2 mins followed by substrate addition in presence of TMPD by spectrophotometric analysis; parameters: concentration or dose not given beside the values
In short: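 COX-1 with heme in 0.1 M Tris-HCl pH 8.0; arachidonic acid starts the reaction and the TMPD oxidation rate is read at 590 nm over 2 min.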

Mus musculus = experiment: Antinociceptive activity in Swiss albino mouse assessed as reduction in phenylbenzoquinone-induced abdominal constrictions at 1.8 to 7.8 mg/kg, ip pretreated for 25 mins followed by phenylbenzoquinone treatment measured after 5 mins by writhing test; format: functional, Abdomen; parameters: scale not given: the % may be the effect or the level left
[3] = molecular target: T2, Prostaglandin G/H synthase 1; experiment: Increase in COX-1 (unknown origin) enzyme activity using arachidonic acid as substrate preincubated for 10 mins followed by substrate addition in presence of TMPD by spectrophotometric analysis relative to control
In short: (§1)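 COX-1 in 0.1 M Tris-HCl pH 8.0 with heme; colorimetric read of TMPD oxidation at 590 nm after arachidonic acid starts the reaction. Activity is taken at 10 min of incubation with compound and given as E/E0 against enzyme with solvent only (methanol, ethanol or DMSO). Triplicates; paired t test.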

[4] = molecular target: T2, Prostaglandin G/H synthase 1; experiment: Inhibition of COX-1 (unknown origin) using arachidonic acid as substrate preincubated for 10 mins followed by substrate addition in presence of TMPD by spectrophotometric analysis relative to control; in short: as §1

T2 sequence (P23219 whole entry): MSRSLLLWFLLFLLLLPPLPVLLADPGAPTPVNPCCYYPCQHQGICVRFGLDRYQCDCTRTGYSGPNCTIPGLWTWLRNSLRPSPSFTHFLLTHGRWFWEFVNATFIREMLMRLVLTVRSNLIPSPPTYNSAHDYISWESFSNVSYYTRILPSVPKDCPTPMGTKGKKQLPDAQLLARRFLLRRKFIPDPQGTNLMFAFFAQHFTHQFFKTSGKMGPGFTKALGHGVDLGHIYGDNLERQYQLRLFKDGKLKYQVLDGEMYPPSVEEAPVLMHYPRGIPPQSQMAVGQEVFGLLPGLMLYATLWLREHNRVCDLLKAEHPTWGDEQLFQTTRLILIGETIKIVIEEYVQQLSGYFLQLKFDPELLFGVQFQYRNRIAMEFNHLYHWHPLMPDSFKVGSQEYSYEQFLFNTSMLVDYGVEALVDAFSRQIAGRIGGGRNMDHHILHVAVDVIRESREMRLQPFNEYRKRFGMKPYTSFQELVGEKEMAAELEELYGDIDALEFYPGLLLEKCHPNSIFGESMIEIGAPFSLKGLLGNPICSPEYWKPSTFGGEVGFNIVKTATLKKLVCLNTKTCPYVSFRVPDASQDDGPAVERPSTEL

IC50 ([1]; read-out: IC50) [µM]	inhibition [2] [%]	IC50 ([2]; read-out: IC50) [µM]	IC50 ([1]; read-out: pIC50 (converted)) [µM]	Activity [3] [%]	IC50 ([2]; read-out: pIC50 (converted)) [µM]	inhibition [4] [%]	SMILES	Activity (Mus musculus) [%]
327	25 to 40	229					Cc1cc(C)c2c(OC(C)C(=O)O)nsc2n1 (stereo unspecified)	
368	25 to 40	207				18 to 30	Cc1cc(C)c2c(=O)n(CCC(=O)N3CCN(c4ccccc4)CC3)sc2n1	
388		242					Cc1cc(C)c2c(=O)n(CCC(=O)N3CCN(c4cccc(Cl)c4)CC3)sc2n1	
				11			CN1C(C(=O)Nc2ccccn2)=C(O)c2ccccc2S1(=O)=O	
494		219	5250			18 to 30	Cc1cc(C)c2c(=O)n(CN(C)CCNc3ccccc3)sc2n1	>50
303		497	288				COc1cc2c(cc1OC)CN(C(=O)CCn1sc3nc(C)cc(C)c3c1=O)CC2	

Further lines, the compound ahead of its results:

SMILES	IC50 ([1]; read-out: IC50) [µM]	inhibition [2] [%]	IC50 ([2]; read-out: IC50) [µM]	IC50 ([1]; read-out: pIC50 (converted)) [µM]	Activity [3] [%]	IC50 ([2]; read-out: pIC50 (converted)) [µM]	inhibition [4] [%]	Activity (Mus musculus) [%]
Cc1cc(C)c2c(=O)n(CCCC(=O)N3CCN(c4cccc(Cl)c4)CC3)sc2n1			722					
Cc1cc(C)c2c(OCCCC(=O)O)nsc2n1	269	25 to 40	248	245				
Cc1cc(C)c2c(=O)n(CN3CCN(C4CCCCC4)CC3)sc2n1	359				3 to 7	372 to 661		>50
O=C(CCn1sc2ccccc2c1=O)N1CCN(c2cccc(Cl)c2)CC1	130		331			302		
CCC(C(=O)N1CCN(c2ccccc2)CC1)n1sc2nc(C)cc(C)c2c1=O (stereo unspecified)	344	25 to 40	154			138	18 to 30	
Cc1cc(C)c2c(=O)n(CCCC(=O)N3CCN(c4ccccc4)CC3)sc2n1	459		349					
Cc1cc(C)c2c(=O)n(CC(=O)N3CCN(c4cccc(Cl)c4)CC3)sc2n1	605		375					
Cc1cc(C)c2c(=O)n(CCCC(=O)O)sc2n1	302	25 to 40	235					
Cc1cc(C)c2c(OCCCC(=O)N3CCN(c4ccccc4)CC3)nsc2n1					3 to 7	1550		
Cc1cc(C)c2c(OCCCC(=O)N3CCN(c4cccc(Cl)c4)CC3)nsc2n1			818	4570		380		
Cc1cc(C)c2c(=O)n(CCCN3CCN(c4cccc(Cl)c4)CC3)sc2n1			816			513 to 525		>50
Cc1cc(C)c2c(=O)n(CN3CCN(c4ccccc4F)CC3)sc2n1		25 to 40	156	1260		141	18 to 30	>50
